A short description of series [1]: Aqueous solubility in pH 6.8 buffer solution by HPLC analysis. The class given is physicochemical.
Series [2] in a line: Metabolic stability in rat liver microsomes at 1 uM after 20 mins in presence of NADPH by HPLC analysis. The class given is ADME, microsome. (In general: Microsomes from liver hold many membrane-bound enzymes, among them those of drug oxidation.)
A short description of series [3]: Retention time in human liver microsomes at 1 uM by HPLC analysis. The format is ADME, microsome. In a few lines:
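Incubated for 30 min with human liver microsomes. Parent and metabolites were analysed by HPLC and LC/MSⁿ, giving retention times, [M+H]⁺ and major fragment ions.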

Series [4] can be described thus: Cmax in Crl:CD(SD) rat at 3 mg/kg, po by LC-MS/MS analysis. Also on record: dose 3 mg/kg, route oral. The class given is ADME, organism-based. The following applies: in vivo. In a few lines: (§1)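 Rats were dosed i.v. at 0.2 mg/kg and p.o. at 3.0 mg/kg. Oral dosing was a suspension in 0.5% methyl cellulose or in corn oil, depending on the compound. Vd and CL came from i.v. dosing. Values are means of three animals.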

Series [5] in a line: Tmax in Crl:CD(SD) rat at 3 mg/kg, po by LC-MS/MS analysis. The class given is ADME, organism-based. The following applies: in vivo. In a few lines: as §1
Series [6] is described as follows: AUC in Crl:CD(SD) rat at 3 mg/kg, po by LC-MS/MS analysis. The format is ADME, organism-based. The following applies: in vivo. The method in brief:
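Rats dosed orally at 3.0 mg/kg as a suspension in either 0.5% methyl cellulose or corn oil, depending on the compound. […] AUCpo is reported as ng·h/mL and is the mean of measurements in three animals.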

A short description of series [7]: MRT in Crl:CD(SD) rat at 3 mg/kg, po by LC-MS/MS analysis. The format is ADME, organism-based. To be noted: in vivo. The method in brief: as §1
Series [8] can be described thus: Volume of distribution in Crl:CD(SD) rat at 0.2 mg/kg, iv by LC-MS/MS analysis. The class given is ADME, organism-based. The following applies: in vivo. In a few lines:
as §1

A short description of series [9]: Clearance in Crl:CD(SD) rat at 0.2 mg/kg, iv by LC-MS/MS analysis. The class given is ADME, organism-based. To be noted: in vivo. In a few lines:
as §1

Series [10] in a line: Oral bioavailability in Crl:CD(SD) rat at 3 mg/kg by LC-MS/MS analysis. The format is ADME, organism-based. The following applies: in vivo. In a few lines:
as §1

Series [11] is described as follows: Metabolic stability in human liver microsomes at 1 uM after 20 mins in presence of NADPH by HPLC analysis. The format is ADME, microsome.
[12] abbreviates: pH 6.8 buffer solution, read-out: solubility.

≈ marks a conversion by molar mass, not a printed value.

A word on the solubility: it is the dissolved amount per volume that the medium holds. In general, Cmax refers to the highest concentration seen after dosing. What is called Tmax is the time from dosing to the highest level. Broadly, the AUC is the area under the concentration-time curve, a measure of exposure. Usually MRT stands for a mean duration of stay, worked out from the concentration-time curve. For orientation: Vd means the apparent volume that relates the amount in the body to the concentration in plasma or blood. Lower therefore signals little distribution into tissue. The clearance is the volume of plasma or blood freed of the substance per unit of time. The low end stands for inefficient removal, the high end for efficient removal. Usually bioavailability stands for the share of a dose that reaches the circulation, judged against a reference dose that is usually intravenous. High values mean much systemic uptake, low ones little systemic uptake. Take `Cc1cc(-c2nc3cccnn3c2-c2ccnc(NC(=O)c3cc[n+]([O-])c(C)c3)c2)ccc1F`: the solubility in series [1] (setting [12]) is 0.91 µg/mL (≈ 2 µM). Moreover, the remaining at 20 min, 1 µM in series [2] stood at 16 µL/min/mg. This compound displayed a Retention_time in [3] of 23 min. Further, the peak level in [4] (Cmax) was 75 ng/mL. Also, in series [5], the Tmax stood at 2 h. Also, in series [6], the AUC is 703 ng·h/mL. The compound further returned an MRT in series [7] of 5.32 h. Also, in [8], the Vd came to 1.38 L/kg. Further, the clearance in series [9] is 10 mL/min/kg. The compound also registered a bioavailability in series [10] of 13.5%.
On to `Cc1cc(-c2nc3cccnn3c2-c2ccnc(NC(=O)c3ccc(C)[n+]([O-])c3)c2)ccc1F`, for which, in series [1] (setting [12]), the solubility stood at 2.4 µg/mL (≈ 5.28 µM). The remaining at 20 min, 1 µM in [2] worked out at 23 µL/min/mg.
`Cc1cc(-c2nc3cccnn3c2-c2ccnc(NC(=O)c3cccnc3)c2)ccc1F`: the solubility in [1] (setting [12]) amounted to 0.92 µg/mL (≈ 2.17 µM). Further, the remaining at 20 min, 1 µM in [2] amounted to 71 µL/min/mg.
In the same order, the values of `Cc1ccc(C(=O)Nc2cc(-c3c(-c4ccc(F)c(C)c4)nc4cccnn34)ccn2)cn1` are 0.38 µg/mL (≈ 0.867 µM) and 53 µL/min/mg.
`Cc1cc(-c2nc3cccnn3c2-c2ccnc(NC(=O)c3cc[n+]([O-])c(C)c3)c2)ccc1F.O=S(=O)(O)O`: in [1] (buffer), the solubility result was “Insoluble”. Also, in series [4], the Cmax is 190 ng/mL. In addition, the Tmax in series [5] stood at 1.67 h. The compound further displayed an AUC in [6] of 2130 ng·h/mL. Moreover, the MRT in series [7] worked out at 5.63 h. Besides, the Vd in series [8] came to 1.38 L/kg. Moreover, in series [9], the clearance was 10 mL/min/kg. The bioavailability in [10] was 42.6%.
Take `Cc1cc(C(=O)Nc2cc(-c3c(-c4ccc(F)c(C)c4)nc4cccnn34)ccn2)ccn1`: the solubility in series [1] (setting [12]) turned out to be 0.15 µg/mL (≈ 0.342 µM). Further, the remaining at 20 min, 1 µM in series [2] was determined as 65 µL/min/mg. The Stability in series [11] was 132 µL/min/mg. Also, in series [3], the Retention_time is 33.4 min.
As for `Cc1cc(-c2nc3cccnn3c2-c2ccnc(NC(=O)c3ccncc3)c2)ccc1F`, in series [1] (setting [12]), the solubility amounted to 0.75 µg/mL (≈ 1.77 µM). Also, the remaining at 20 min, 1 µM in series [2] is 75 µL/min/mg. The Stability in series [11] stood at 177 µL/min/mg.

The values are drawn from ChEMBL document CHEMBL4219055, “Structure-based design, synthesis, and biological evaluation of imidazo[1,2-b]pyridazine-based p38 MAP kinase inhibitors” (Bioorg Med Chem, 2018).
